The values that follow come from ChEMBL document CHEMBL1129499, “Azole endothelin antagonists. 3. Using delta log P as a tool to improve absorption” (J Med Chem, 1996).

A value given as a limit tells only on which side of the number the result lay.

A short description of data set [1]: logD (pH 6.5). Particulars: buffer.
The nature of data set [2]: Partition coefficient by standard shake-flask techniquesat 37 C, using octanol and cyclohexane. In kind it is physicochemical. In a few lines:
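Shake-flask partitioning at 37 °C. About 1 mg of compound dissolved in 4.5 mL 0.05 M PIPES, pH 6.5. Aqueous aliquot shaken 2 h with an equal volume of octanol (H-bonding) or cyclohexane (non-H-bonding), then centrifuged. Both phases assayed by HPLC. Delta log P is derived from the octanol and cyclohexane log D values. Mean of at least two determinations.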

Data set [3] can be described thus: Total absorption was estimated by area under curve (AUC) after intraduodenal administration in rat. More on the design: concentration or dose not given beside the values. Particulars: in vivo, id.
For data set [4], the target named is T1, Endothelin receptor type B (Homo sapiens, UniProt P24530).
T1 sequence (P24530 whole entry): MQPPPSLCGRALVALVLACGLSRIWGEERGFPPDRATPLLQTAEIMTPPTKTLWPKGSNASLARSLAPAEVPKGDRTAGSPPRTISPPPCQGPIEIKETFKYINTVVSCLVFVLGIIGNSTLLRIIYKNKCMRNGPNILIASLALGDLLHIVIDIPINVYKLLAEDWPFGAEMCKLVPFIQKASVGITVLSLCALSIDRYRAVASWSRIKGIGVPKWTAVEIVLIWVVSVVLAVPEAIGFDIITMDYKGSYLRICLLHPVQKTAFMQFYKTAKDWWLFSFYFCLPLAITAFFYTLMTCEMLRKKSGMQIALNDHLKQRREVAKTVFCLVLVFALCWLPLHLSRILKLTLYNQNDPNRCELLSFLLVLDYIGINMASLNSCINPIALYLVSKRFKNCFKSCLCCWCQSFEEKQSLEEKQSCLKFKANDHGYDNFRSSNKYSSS
The experiment in a line: Inhibitory activity was evaluated against human Endothelin B receptor. In a few lines:
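Human ETA or ETB receptors expressed in CHO cells. Binding inhibition tested at 11 concentrations from 10⁻¹⁰ to 10⁻⁵ M, in duplicate. IC50 is the mean of at least 2 measurements (n = 2).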

In data set [5] the target is T2, Endothelin-1 receptor (Homo sapiens, UniProt P25101).
T2 sequence (P25101 whole entry): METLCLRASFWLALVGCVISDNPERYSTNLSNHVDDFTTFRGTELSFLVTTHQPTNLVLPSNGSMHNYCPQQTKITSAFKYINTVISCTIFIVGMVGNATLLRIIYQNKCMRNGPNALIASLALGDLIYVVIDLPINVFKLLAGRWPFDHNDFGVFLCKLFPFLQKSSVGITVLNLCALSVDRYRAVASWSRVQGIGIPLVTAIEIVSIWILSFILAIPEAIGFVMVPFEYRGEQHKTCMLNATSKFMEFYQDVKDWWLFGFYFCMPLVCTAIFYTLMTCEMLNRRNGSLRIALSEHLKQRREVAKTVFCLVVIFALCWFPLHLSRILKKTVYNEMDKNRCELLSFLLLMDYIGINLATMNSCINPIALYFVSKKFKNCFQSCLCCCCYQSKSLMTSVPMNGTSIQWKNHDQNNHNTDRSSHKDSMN
The experiment in a line: Inhibitory activity was evaluated against human Endothelin A receptor. In a few lines: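 Human ETA or ETB receptors expressed in CHO cells. Binding inhibition tested at 11 concentrations from 10⁻¹⁰ to 10⁻⁵ M, in duplicate.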

A short description of data set [6]: Oral bioavailability of compound at a dose of 10 mg/kg was determined in rat. Particulars: in vivo. It counts as ADME, organism-based. In a few lines: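 Male Sprague-Dawley rats, n = 4 per group. 10 mg/kg given by gavage or as a slow iv bolus into the jugular vein, 10 mg/mL in ethanol–propylene glycol–D5W (20:30:50) with 1 equiv NaOH. Tail-vein plasma sampled up to 12 h and assayed by HPLC after extraction. F is the dose-corrected ratio of oral to iv AUC0–∞.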

The compound `COc1cccc(Oc2c(NS(=O)(=O)c3ccc(C(C)(C)C)cc3)ncnc2OCCO)c1` came in with a logD in data set [1] of 1.98. Besides, the “delta Log P” value in data set [2] was found to be 2.37.

For `Cc1[nH]c([C@@H](Cc2cn(C)c3ccccc23)NC(=O)[C@H](CC(C)C)NC(=O)NC2CCCCC2)nc1C(=O)O`, the AUC in data set [3] was 4.33 ng·h/mL. Moreover, the values for the half-inhibitory concentration (IC50) in data set [4] and in data set [5] were 34000 nM and 11 nM, respectively. In addition, the “delta Log P” value in data set [2] stood at 5.92.

With `Cc1oc([C@@H](Cc2cn(C)c3ccccc23)NC(=O)[C@H](CC(C)C)NC(=O)N(C)C2CCCCC2)nc1C(=O)O`, in data set [3], the exposure (AUC) was 833 ng·h/mL. Also, the IC50 was greater than 100000 nM in data set [4] and 25 nM in data set [5]. Moreover, the “delta Log P” value in data set [2] amounted to 4.05.

Consider `Cc1[nH]c([C@@H](Cc2cn(C)c3ccccc23)NC(=O)[C@H](CC(C)C)NC(=O)CC2CCCCC2)nc1C(=O)O`, for which the IC50 in data set [4] is greater than 90000 nM; in data set [5] it was 470 nM. For the same compound, in data set [2], the “delta Log P” value was 5.66.

Turning to `Cc1[nH]c([C@@H](Cc2cn(C)c3ccccc23)NC(=O)[C@H](CC(C)C)OC(=O)NC2CCCCC2)nc1C(=O)O`, in data set [3], the AUC is 347 ng·h/mL. The half-maximal inhibitory concentration (IC50) in data set [4] stood at 54000 nM; in data set [5] it was 9.3 nM. The “delta Log P” value in data set [2] is greater than 6.1.

In the case of `Cc1oc([C@@H](Cc2cn(C)c3ccccc23)NC(=O)[C@H](CC(C)C)OC(=O)N(C)C2CCCCC2)nc1C(=O)O`, the AUC in data set [3] is 1840 ng·h/mL. In data set [6], this compound showed a bioavailability of 13.5%. Further, the IC50 in data set [4] worked out at 90000 nM; in data set [5] it was 4.6 nM. The “delta Log P” value in data set [2] was determined as 3.82.

As for `Cc1oc([C@@H](Cc2cn(C)c3ccccc23)NC(=O)[C@H](CC(C)C)NC(=O)CC2CCCCC2)nc1C(=O)O`, the concentration for half-maximal inhibition (IC50) in data set [4] is greater than 100000 nM. Further, the “delta Log P” value in data set [2] was 3.78.

Regarding `Cc1oc([C@@H](Cc2cn(C)c3ccccc23)NC(=O)[C@H](CC(C)C)OC(=O)NC2CCCCC2)nc1C(=O)O`, the AUC in data set [3] was 815 ng·h/mL. Moreover, the IC50 is 48000 nM in data set [4] and 21 nM in data set [5]. In data set [2], the “delta Log P” value is recorded as 4.04.

Consider `Cc1oc([C@@H](Cc2cn(C)c3ccccc23)NC(=O)[C@@H](CC(=O)NC2CCCCC2)CC(C)C)nc1C(=O)O`, for which the exposure (AUC) in data set [3] was 292 ng·h/mL. The IC50 in data set [4] was greater than 100000 nM; in data set [5], 310 nM. Besides, the “delta Log P” value in data set [2] worked out at 3.82.

Consider `Cc1oc([C@@H](Cc2cn(C)c3ccccc23)NC(=O)[C@H](CC(C)C)NC(=O)OC2CCCCC2)nc1C(=O)O`, for which, in data set [3], the AUC was 1360 ng·h/mL. In addition, the half-maximal inhibitory concentration (IC50) in data set [4] is greater than 100000 nM; in data set [5], 41 nM. Also, in data set [2], the “delta Log P” value is recorded as 4.66.

Turning to `Cc1[nH]c([C@@H](Cc2cn(C)c3ccccc23)NC(=O)[C@@H](CC(=O)NC2CCCCC2)CC(C)C)nc1C(=O)O`, the AUC in data set [3] is 81.7 ng·h/mL. Also, the IC50 is greater than 100000 nM in data set [4] and 29 nM in data set [5]. The “delta Log P” value in data set [2] is reported as greater than 6.2.

Consider `Cc1[nH]c([C@@H](Cc2cn(C)c3ccccc23)NC(=O)[C@H](CC(C)C)N(C)C(=O)NC2CCCCC2)nc1C(=O)O`, for which, in data set [3], the exposure (AUC) is 247 ng·h/mL. For the same compound, the half-maximal inhibitory concentration (IC50) in data set [4] is greater than 100000 nM; in data set [5], 22 nM. Besides, in data set [2], the “delta Log P” value is given as greater than 6.

On to `Cc1[nH]c([C@@H](Cc2cn(C)c3ccccc23)NC(=O)[C@H](CC(C)C)NC(=O)OC2CCCCC2)nc1C(=O)O`, for which the AUC in data set [3] was 168 ng·h/mL. The results for the half-inhibitory concentration (IC50) in data set [4] and in data set [5] were greater than 100000 nM and 76 nM, respectively. The “delta Log P” value in data set [2] is recorded as greater than 6.2.

For `Cc1oc([C@@H](Cc2cn(C)c3ccccc23)NC(=O)[C@H](CC(C)C)OC(=O)OC2CCCCC2)nc1C(=O)O`, the area under the curve (AUC) in data set [3] was 1760 ng·h/mL. The IC50 in data set [4] was 79000 nM; in data set [5] it was 17 nM. Further, the “delta Log P” value in data set [2] was 3.71.

Consider `Cc1oc([C@@H](Cc2cn(C)c3ccccc23)NC(=O)[C@H](CC(C)C)N(C)C(=O)NC2CCCCC2)nc1C(=O)O`, for which, in data set [3], the AUC was 983 ng·h/mL. The concentration for half-maximal inhibition (IC50) was greater than 100000 nM in data set [4] and 450 nM in data set [5]. For the same compound, the “delta Log P” value in data set [2] was 4.59.

With `Cc1[nH]c([C@@H](Cc2cn(C)c3ccccc23)NC(=O)[C@H](CC(C)C)NC(=O)N(C)C2CCCCC2)nc1C(=O)O`, in data set [3], the exposure (AUC) is 103 ng·h/mL. Besides, the IC50 in data set [4] worked out at 20000 nM; in data set [5] it was 1.8 nM. For the same compound, in data set [2], the “delta Log P” value was found to be 5.4.

Regarding `CCCN(Cc1ccc(-c2ccccc2-c2nnn[nH]2)cc1)c1ncccc1C(=O)O`, the pH-dependent lipophilicity (logD) in data set [1] is on record as -0.85. Besides, the “delta Log P” value in data set [2] amounted to 2.45.

As to `Cc1oc([C@@H](Cc2cn(C)c3ccccc23)NC(=O)[C@H](CC(C)C)NC(=O)NC2CCCCC2)nc1C(=O)O`, the AUC in data set [3] was 193 ng·h/mL. The IC50 in data set [4] was greater than 100000 nM; in data set [5], 220 nM. In data set [2], the “delta Log P” value is greater than 6.1.

`Cn1c(=O)c2[nH]cnc2n(C)c1=O.O` [THEOPHYLLINE] showed a logD in data set [1] of -0.12. In addition, the “delta Log P” value in data set [2] stood at 1.53.
